# Source: PMC3401037 (ACS Chemical Biology, 2012)
# “Also recorded” adds a separate entry of the source.
# Tests used:
# [1] = system: GC signaling; test: Pilot chemical screen of FDA approved drug library, AB.9 GRE:Luc cells; format: cell-based, zebrafish; details: 48 h; for retest for activation of GC signaling: at least 2 concentrations; for primary screen hit (activation of GC signaling): 4 μg/mL in 0.3% DMSO, robust z-score cutoff 12.3
# Method in brief: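 GRE:Luc AB.9 cells in luciferin-L-15 received library compounds prediluted to 40 μg/mL in 3% DMSO, giving a final 4 μg/mL in 0.3% DMSO. There were 3 replica plates, each with 8 DEX (10 μM) and 8 DMSO controls, read for 48 h. Log-transformed trapezoidal AUCs were robust z-scored, with a cutoff of 12.3 set by ROC/Youden index. Retests used a second supplier, the same setup and ≥2 concentrations.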
# [2] = system: GC signaling; test: Pilot chemical screen of FDA approved drug library, GRE:Luc larvae; format: in vivo, zebrafish; details: 48 h; for retest for activation of GC signaling: GRE:Luc larvae, at least 2 concentrations; for primary screen hit (activation of GC signaling): larvae, 4 μg/mL in 0.3% DMSO, robust z-score cutoff 1.49
# Method in brief: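 Single 5 dpf GRE:Luc larvae in luciferin-E3 were exposed to library compounds at a final 4 μg/mL in 0.3% DMSO (prediluted to 40 μg/mL in 3% DMSO), with 5–11 replicates per compound. Each plate held 8 DEX (10 μM) and 8 DMSO controls; reading lasted 48 h. Hits were called from log-transformed AUCs, robust z-scored, above a cutoff of 1.49 chosen by ROC/Youden index. Retests used a second supplier and ≥2 concentrations.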
# [3] = system: GC signaling; test: GRIZLY assay: bioluminescence of single GRE:Luc transgenic zebrafish larvae; format: in vivo; details: for inhibition of dexamethasone-induced relative reporter activity: in presence of 5 μM dexamethasone; for relative reporter (luciferase) activity in response to treatment: 5 dpf, compound added to the water
# Method in brief: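 Single 4 dpf transgenic larvae were placed one per well in E3 medium with 0.5 mM luciferin and dosed via the water at 5 dpf. The antagonist was given with 5 μM DEX; organotins with 5 μM DEX for 24 h; salt stress was 250 mM NaCl. Plates were sealed and read at 28 °C. Larval n was 48 for dose–response and 22 for salt. Tests were non-parametric, with EC50/IC50 from non-linear regression.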
# [4] = system: GC signaling; test: AB.9 GRE:Luc cell reporter bioluminescence assay; format: cell-based, zebrafish; details: AB.9 GRE:Luc cells; for inhibition of dexamethasone-induced relative reporter activity: co-treated with 10 nM DEX (Figure 2 legend: 5 nM)
# Method in brief: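 AB.9 GRE:Luc cells were seeded at 35,000 cells/well one day ahead and held at 28 °C. Medium was then swapped for phenol-red-free L-15 with 0.5 mM luciferin before compound addition. Organotin runs used DEX in 17% (v/v) charcoal-treated FCS with TBT or DBT at 30–500 nM. Plates were sealed and read for 24 h at 28 °C. Analysis used one-way ANOVA with Dunnett's posttest; IC50 came from non-linear regression.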
# [5] = system: Luciferase expression; test: Whole mount immunohistochemistry with anti-luciferase antibody in GRE:Luc larvae; format: in vivo, zebrafish; details: 5 dpf larvae, 40 μM, 8 h
# [6] = system: endogenous cortisol levels; test: Cortisol-ELISA of larval extracts; format: in vivo, zebrafish; details: after 20 min
# Method in brief: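 Osmotic stress was induced in 5 dpf larvae with 250 mM NaCl, and endogenous cortisol was followed over time after exposure (n = 5).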
smiles,measurement,setting,value
C[C@]12C[C@H](O)[C@H]3[C@@H](CCC4=CC(=O)CC[C@@]43C)[C@@H]1CC[C@@H]2C(=O)CO [corticosterone],retest for activation of GC signaling,[1],able to activate the GC signaling pathway
same,retest for activation of GC signaling,[2],unable to do so at all concentrations tested
same,primary screen hit (activation of GC signaling),[2],not retained in the primary screen
CC#C[C@]1(O)CC[C@H]2[C@@H]3CCC4=CC(=O)CCC4=C3[C@@H](c3ccc(N(C)C)cc3)C[C@@]21C [mifepristone],inhibition of dexamethasone-induced relative reporter activity,[3]; GRE:Luc larvae,blocked the response of the reporter to DEX treatment
same,inhibition of dexamethasone-induced relative reporter activity,[4],blocked the response of the reporter to DEX treatment
C[C@]12C=CC(=O)C=C1CC[C@@H]1[C@@H]2C(=O)C[C@@]2(C)[C@H]1CC[C@]2(O)C(=O)CO [prednisone],primary screen hit (activation of GC signaling),[1],being the exception
same,retest for activation of GC signaling,[1],weak activation of GC signaling only at the highest concentration tested
same,retest for activation of GC signaling,[2],unable to do so at all concentrations tested
same,primary screen hit (activation of GC signaling),[2],not retained in the primary screen
"CCC[CH2][Sn]([Cl])([Cl])[CH2]CCC [DBT, dibutyltin dichloride]",inhibition of dexamethasone-induced relative reporter activity,[3]; GRE:Luc larvae,did not show statistically significant attenuation of GC signaling
same,inhibition of dexamethasone-induced relative reporter activity,[4],significantly reduced by treatment with 250 and 500 nM DBT; also recorded: statistically significant inhibition of bioluminescence at higher concentrations
C[C@H]1C[C@H]2[C@@H]3CCC4=CC(=O)C=C[C@]4(C)[C@@]3(F)[C@@H](O)C[C@]2(C)[C@@]1(O)C(=O)CO [betamethasone],fluorescence intensity of luciferase immunohistochemistry,[5],"significant (p = 0.0115, n = 10) increase"
"C[C@]12CCC(=O)C=C1CC[C@@H]1[C@@H]2[C@@H](O)C[C@@]2(C)[C@H]1CC[C@]2(O)C(=O)CO [cortisol, hydrocortisone]",relative reporter (luciferase) activity in response to treatment,[3]; GRE:Luc larvae,responded in a dose-dependent manner
CC(=O)S[C@@H]1CC2=CC(=O)CC[C@]2(C)[C@H]2CC[C@@]3(C)[C@@H](CC[C@@]34CCC(=O)O4)[C@H]12 [spironolactone],primary screen hit (activation of GC signaling),[2],scored as primary screen hits
NCCC(O)(P(=O)(O)O)P(=O)(O)O [pamidronic acid],primary screen hit (activation of GC signaling),[1],false positive hits
same,retest for activation of GC signaling,[1],could not be confirmed during the rescreen
CC(=O)[C@H]1CC[C@H]2[C@@H]3CC=C4C[C@@H](O)CC[C@]4(C)[C@H]3CC[C@]12C [pregnenolone],cortisol levels in the larvae after treatment,[6],significantly increased cortisol levels
same,cortisol levels in the larvae after treatment,[6]; listed as Pregnenolone,increase in cortisol (hydrocortisone) levels
same,retest for activation of GC signaling,[1],did not activate the GC pathway
same,retest for activation of GC signaling,[2],confirmed to activate the GC signaling pathway in vivo
same,primary screen hit (activation of GC signaling),[2],scored as primary screen hits
Nc1c2c(nc3ccccc13)CCCC2O (stereo not drawn) [hydroxytacrine],primary screen hit (activation of GC signaling),[1],false positive hits
same,retest for activation of GC signaling,[1],could not be confirmed during the rescreen
C=C1C[C@H]2[C@@H]3C=C(C)C4=CC(=O)CC[C@]4(C)[C@H]3CC[C@]2(C)[C@@]1(OC(C)=O)C(C)=O [melengestrol acetate],retest for activation of GC signaling,[2],dose-dependently activate GC signaling
same,primary screen hit (activation of GC signaling),[2],missed
C[C@]12CCC(=O)C=C1CC[C@@H]1[C@@H]2[C@@H](O)C[C@]2(C=O)[C@@H](C(=O)CO)CC[C@@H]12 [aldosterone],relative reporter (luciferase) activity in response to treatment,[3]; GRE:Luc larvae,did not respond
same,relative reporter activity in response to treatment,[4],did not respond
C[C@@H]1C[C@H]2[C@@H]3CCC4=CC(=O)C=C[C@]4(C)[C@@]3(F)[C@@H](O)C[C@]2(C)[C@@]1(O)C(=O)CO [dexamethasone],induction of reporter activity at 1 dpf,"[3]; 20 μM DEX, 1 dpf, 9 h after start of treatment",low-level yet non-significant induction
same,relative reporter (luciferase) activity in response to treatment,[3]; GRE:Luc larvae,increase in relative luciferase activity
same,relative reporter (luciferase) activity in response to treatment,"[3]; GRE:Luc larvae, listed as DEX",responded in a dose-dependent manner
"CCC[CH2][Sn]([CH2]CCC)[CH2]CCC [TBT, tributyltin]",lowest concentration inhibiting GC signaling in GRE:Luc larvae,"[3]; GRE:Luc larvae, 5 μM dexamethasone, measured for 24 h, p ≤ 0.05",20 nM
same,inhibition of dexamethasone-induced relative reporter activity,[3]; GRE:Luc larvae,effective in inhibiting GC signaling
same,inhibition of dexamethasone-induced relative reporter activity,[4],indistinguishable from cells treated with DEX alone
